Tests used:
Coagulation factor X = Coagulation factor X (Homo sapiens, UniProt P00742); test: Inhibitory concentration against human Coagulation factor X
[1] = Number of mice died after 1 day upon i.v. administration at 10 mg/kg into tail vein out of 3 animals tested; format: ADME, organism-based; parameters: dose 10 mg/kg, route intravenous; conditions: mouse, in vivo, iv, 24 h
How it was run: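 Male ICR mice given a single 10 mg/kg bolus into the tail vein. Result is expressed as deaths per animals tested.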

Prothrombin = Prothrombin (Homo sapiens, UniProt P00734); test: Inhibitory concentration against human Coagulation factor II (thrombin)
Trypsin = Trypsin (Homo sapiens, UniProt P07477+P07478+P35030); test: Inhibitory concentration against human Trypsin; format: protein assay
How it was run: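 Human trypsin (5 U/mL as added) preincubated 10 min at 37 °C with vehicle or compound at 50, 100 and 200 µM final. S-2222 was added at 0.125 and 0.25 mM final and incubated 10 min at 37 °C. Stopped with 60% acetic acid; p-nitroaniline read at 405 nm.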

Plasminogen = Plasminogen (Homo sapiens, UniProt P00747); test: Inhibitory concentration against human Plasmin
Chain of Plasminogen (P00747 97-580 limits assumed): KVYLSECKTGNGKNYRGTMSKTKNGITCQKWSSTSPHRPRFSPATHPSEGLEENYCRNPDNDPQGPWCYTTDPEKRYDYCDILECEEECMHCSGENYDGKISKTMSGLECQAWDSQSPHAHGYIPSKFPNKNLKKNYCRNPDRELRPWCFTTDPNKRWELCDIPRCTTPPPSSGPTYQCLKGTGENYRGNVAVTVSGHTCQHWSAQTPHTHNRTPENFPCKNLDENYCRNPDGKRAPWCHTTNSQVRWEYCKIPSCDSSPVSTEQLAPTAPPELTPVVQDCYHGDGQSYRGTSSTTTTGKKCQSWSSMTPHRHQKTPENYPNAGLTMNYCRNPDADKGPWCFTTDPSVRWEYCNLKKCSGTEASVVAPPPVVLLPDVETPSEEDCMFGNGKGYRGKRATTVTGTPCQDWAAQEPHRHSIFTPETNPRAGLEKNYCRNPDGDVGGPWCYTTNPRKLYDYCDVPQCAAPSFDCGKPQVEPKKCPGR
Chain of Plasminogen (P00747 581-810 limits assumed): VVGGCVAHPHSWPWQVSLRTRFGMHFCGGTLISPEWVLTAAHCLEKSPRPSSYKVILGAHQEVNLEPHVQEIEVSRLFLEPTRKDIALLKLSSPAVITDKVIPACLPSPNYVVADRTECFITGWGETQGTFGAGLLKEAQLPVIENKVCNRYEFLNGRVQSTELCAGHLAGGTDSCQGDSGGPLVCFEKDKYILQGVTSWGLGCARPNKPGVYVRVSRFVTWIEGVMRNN
How it was run: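 Plasmin assay, human enzyme at 0.02 U/mL as added, preincubated 10 min at 37 °C with vehicle or compound at 12.5, 25 and 50 µM final. S-2403 was added at 0.125 and 0.25 mM final and incubated 10 min at 37 °C. Stopped with 60% acetic acid; A405 of p-nitroaniline.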

Chain of Coagulation factor X (P00742 41-179 limits assumed): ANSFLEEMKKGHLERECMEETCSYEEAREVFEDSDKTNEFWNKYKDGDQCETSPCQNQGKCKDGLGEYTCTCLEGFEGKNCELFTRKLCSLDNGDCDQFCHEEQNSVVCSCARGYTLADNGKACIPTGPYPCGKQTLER
Chain of Coagulation factor X (P00742 235-488 limits assumed): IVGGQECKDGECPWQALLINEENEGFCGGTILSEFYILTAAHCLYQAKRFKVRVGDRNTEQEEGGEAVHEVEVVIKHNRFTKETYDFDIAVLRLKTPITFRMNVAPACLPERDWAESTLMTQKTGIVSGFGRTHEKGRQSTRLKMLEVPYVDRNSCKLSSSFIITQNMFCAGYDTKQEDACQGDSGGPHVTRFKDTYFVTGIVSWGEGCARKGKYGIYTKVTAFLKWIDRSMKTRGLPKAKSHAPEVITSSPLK

SMILES	IC50 (Prothrombin) [nM]	Ki (Trypsin) [nM]	Ki (Plasminogen) [nM]	IC50 (Coagulation factor X) [nM]	Mortality [1]
CCOC(=O)C1(COc2ccc3c(c2)CN(C(=N)N)CC3)CCN(c2cc[n+](C)cc2)CC1	–	–	–	1130	–
Cl.Cl.N=C(N)N1CCc2ccc(OCC3CCN(c4ccncc4)CC3)cc2C1	–	–	–	56	3
Cl.Cl.N=C(N)N1CCc2ccc(OCC3(C(=O)O)CCN(c4ccncn4)CC3)cc2C1	–	–	–	120	0
Cl.Cl.N=C(N)N1CCc2ccc(OCC3CCN(c4ccncc4CCC(=O)O)CC3)cc2C1	–	–	–	160	0
Cl.Cl.N=C(N)N1CCc2ccc(OCC3CCN(c4ccnc5ccccc45)CC3)cc2C1	–	–	–	420	3
COC(=O)c1cnccc1N1CCC(COc2ccc3c(c2)CN(C(=N)N)CC3)CC1.Cl.Cl	–	–	–	270	3
CC(=N)N1CCC(COc2ccc3c(c2)CN(C(=N)N)CC3)CC1.Cl.Cl	–	–	–	510	3
N=C(N)N1CCc2ccc(OCC3CCN(Cc4ccccc4N)CC3)cc2C1	> 10000	–	–	3250	–
Cc1cc(N2CCC(COc3ccc4c(c3)CN(C(=N)N)CC4)(C(=O)O)CC2)ccn1.Cl.Cl	–	–	–	230	0
CCOC(=O)C1(COc2ccc3c(c2)CN(C(=N)N)CC3)CCN(c2ccncc2)CC1.Cl.Cl	–	–	–	74	3
N=C(N)N1CCc2ccc(OCCC3(C(=O)O)CCN(c4ccncc4)CC3)cc2C1	–	–	–	230	–
N=C(N)N1CCc2ccc(OCC3CCN(Cc4cccc(N)c4)CC3)cc2C1	> 10000	–	–	4060	–
Cl.Cl.Cl.N=C(N)N1CCc2ccc(OCC3CCN(Cc4ccncc4)CC3)cc2C1	–	–	–	–	3
Cl.Cl.N=C(N)N1CCc2ccc(OCC3CCN(c4ccncc4C(=O)O)CC3)cc2C1	> 10000	–	–	1980	0
CCOC(=O)CCc1cnccc1N1CCC(COc2ccc3c(c2)CN(C(=N)N)CC3)CC1.Cl.Cl	> 10000	–	–	190	3
Cl.Cl.N=C(N)N1CCc2ccc(OCC3(C(=O)O)CCN(c4ccncc4)CC3)cc2C1	–	–	–	–	0
N=C(N)N1CCc2ccc(OCC3CCNCC3)cc2C1	> 10000	–	–	3340	–
N=C(N)N1CCc2ccc(SCC3(C(=O)O)CCN(c4ccncc4)CC3)cc2C1	–	–	–	390	–
CC(=N)N1CC[C@H](Oc2ccc([C@H](Cc3ccc4ccc(C(=N)N)cc4c3)C(=O)O)cc2)C1.Cl [DX-9065A HYDROCHLORIDE HYDRATE]	–	620	23000	–	–

The next lines start with results.

IC50 (Prothrombin) [nM]	Ki (Trypsin) [nM]	Ki (Plasminogen) [nM]	SMILES	IC50 (Coagulation factor X) [nM]	Mortality [1]
> 10000	–	–	N=C(N)N1CCCc2ccc(OCC3(C(=O)O)CCN(c4ccncc4)CC3)cc2C1	> 10000	–
> 10000	–	–	CC(=O)N1CCC(COc2ccc3c(c2)CN(C(=N)N)CC3)CC1	–	–
> 10000	–	–	N=C(N)c1ccc2ccc(OCC3(C(=O)O)CCN(c4ccncc4)CC3)cc2c1	510	–
> 10000	–	–	N=C(N)N1CCc2ccc(S(=O)(=O)CC3(C(=O)O)CCN(c4ccncc4)CC3)cc2C1	5440	–
> 10000	–	–	N=C(N)N1CCc2ccc(S(=O)(=O)NC3(C(=O)O)CCN(c4ccncc4)CC3)cc2C1	–	–
> 10000	–	–	N=C(N)N1CCc2ccc(OCC3CCN(Cc4ccccn4)CC3)cc2C1	1350	–

— ChEMBL document CHEMBL1139513, “Synthesis and structure-activity relationships of novel selective factor Xa inhibitors with a tetrahydroisoquinoline ring” (J Med Chem, 2005)
